# Test system: HEK-293T
# Test: Multiplex assay against HEK293T
# Type: toxicity, cell-based
# Conditions: human
# Summary of the method: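 Live cells were stained at seeding with Hoechst33342, BioTracker Green Microtubule Cytoskeleton Dye, MitoTracker Red and Annexin V Alexa Fluor 680, then imaged on a CQ1 microscope at 37°C and 5% CO2 after compound addition. CellPathfinder machine-learning gating split cells into Hoechst high-intensity objects or normal cells. Normal cells were split into healthy, pyknosed or fragmented nuclei, and pyknosed cells into mitotic or apoptotic. Tubulin, mitochondrial-mass and membrane-permeability phenotypes are per cents of healthy-nucleus cells.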
# [1] = 12 h, 1 µM, compound concentration 1 uM, replicate 1
# [2] = 12 h, 1 µM, compound concentration 1 uM, replicate 2
# [3] = 12 h, 10 µM, compound concentration 10 uM, replicate 1
# [4] = 12 h, 10 µM, compound concentration 10 uM, replicate 2
# [5] = 24 h, 1 µM, compound concentration 1 uM, replicate 1
# [6] = 24 h, 1 µM, compound concentration 1 uM, replicate 2
# [7] = 24 h, 10 µM, compound concentration 10 uM, replicate 1
# [8] = 24 h, 10 µM, compound concentration 10 uM, replicate 2
# [9] = 48 h, 1 µM, compound concentration 1 uM, replicate 1
# [10] = 48 h, 1 µM, compound concentration 1 uM, replicate 2
# [11] = 48 h, 10 µM, compound concentration 10 uM, replicate 1
# [12] = 48 h, 10 µM, compound concentration 10 uM, replicate 2
smiles,measurement,setting,value
CNC[C@H](O)c1ccc(O)c(O)c1 [EPINEPHRINE],Population Apoptotic (%),[1],20%
same,Population Fragmented Nuclei (%),[1],6%
same,Population Healthy Nuclei (%),[1],81%
same,Population Hoechst High Intensity Objects (%),[1],7%
same,Population Membrane Permeable-Phenotype (%),[1],0%
same,Population Mitochondria Different-Phenotype (%),[1],31%
same,Population Mitotic Cells (%),[1],80%
same,Population Normal (%),[1],92%
same,Population Pyknosed Nuclei (%),[1],11%
same,Population Tubulin-Different-Phenotype (%),[1],26%
same,Population Apoptotic (%),[2],56%
same,Population Hoechst High Intensity Objects (%),[2],6%
same,Population Mitochondria Different-Phenotype (%),[2],65%
same,Population Mitotic Cells (%),[2],43%
same,Population Normal (%),[2],93%
same,Population Tubulin-Different-Phenotype (%),[2],27%
same,Population Apoptotic (%),[3],55%
same,Population Fragmented Nuclei (%),[3],12%
same,Population Healthy Nuclei (%),[3],75%
same,Population Hoechst High Intensity Objects (%),[3],9%
same,Population Membrane Permeable-Phenotype (%),[3],1%
same,Population Mitochondria Different-Phenotype (%),[3],65%
same,Population Mitotic Cells (%),[3],44%
same,Population Normal (%),[3],90%
same,Population Pyknosed Nuclei (%),[3],11%
same,Population Tubulin-Different-Phenotype (%),[3],39%
same,Population Apoptotic (%),[4],56%
same,Population Fragmented Nuclei (%),[4],11%
same,Population Healthy Nuclei (%),[4],61%
same,Population Hoechst High Intensity Objects (%),[4],40%
same,Population Membrane Permeable-Phenotype (%),[4],0%
same,Population Mitochondria Different-Phenotype (%),[4],62%
same,Population Mitotic Cells (%),[4],43%
same,Population Normal (%),[4],59%
same,Population Pyknosed Nuclei (%),[4],26%
same,Population Tubulin-Different-Phenotype (%),[4],25%
same,Population Apoptotic (%),[5],19%
same,Population Fragmented Nuclei (%),[5],9%
same,Population Healthy Nuclei (%),[5],80%
same,Population Hoechst High Intensity Objects (%),[5],5%
same,Population Membrane Permeable-Phenotype (%),[5],0%
same,Population Mitochondria Different-Phenotype (%),[5],25%
same,Population Mitotic Cells (%),[5],80%
same,Population Normal (%),[5],94%
same,Population Pyknosed Nuclei (%),[5],9%
same,Population Tubulin-Different-Phenotype (%),[5],21%
same,Population Apoptotic (%),[6],36%
same,Population Hoechst High Intensity Objects (%),[6],7%
same,Population Membrane Permeable-Phenotype (%),[6],1%
same,Population Mitochondria Different-Phenotype (%),[6],41%
same,Population Mitotic Cells (%),[6],63%
same,Population Normal (%),[6],92%
same,Population Pyknosed Nuclei (%),[6],10%
same,Population Tubulin-Different-Phenotype (%),[6],18%
same,Population Apoptotic (%),[7],50%
same,Population Fragmented Nuclei (%),[7],13%
same,Population Healthy Nuclei (%),[7],75%
same,Population Hoechst High Intensity Objects (%),[7],8%
same,Population Membrane Permeable-Phenotype (%),[7],0%
same,Population Mitochondria Different-Phenotype (%),[7],50%
same,Population Mitotic Cells (%),[7],50%
same,Population Normal (%),[7],91%
same,Population Pyknosed Nuclei (%),[7],11%
same,Population Tubulin-Different-Phenotype (%),[7],36%
same,Population Apoptotic (%),[8],80%
same,Population Fragmented Nuclei (%),[8],11%
same,Population Healthy Nuclei (%),[8],71%
same,Population Hoechst High Intensity Objects (%),[8],39%
same,Population Mitochondria Different-Phenotype (%),[8],43%
same,Population Mitotic Cells (%),[8],19%
same,Population Normal (%),[8],60%
same,Population Pyknosed Nuclei (%),[8],17%
same,Population Tubulin-Different-Phenotype (%),[8],25%
same,Population Apoptotic (%),[9],16%
same,Population Fragmented Nuclei (%),[9],11%
same,Population Healthy Nuclei (%),[9],81%
same,Population Hoechst High Intensity Objects (%),[9],3%
same,Population Membrane Permeable-Phenotype (%),[9],1%
same,Population Mitochondria Different-Phenotype (%),[9],13%
same,Population Mitotic Cells (%),[9],83%
same,Population Normal (%),[9],96%
same,Population Pyknosed Nuclei (%),[9],7%
same,Population Tubulin-Different-Phenotype (%),[9],9%
same,Population Apoptotic (%),[10],35%
same,Population Fragmented Nuclei (%),[10],12%
same,Population Healthy Nuclei (%),[10],78%
same,Population Mitochondria Different-Phenotype (%),[10],24%
same,Population Mitotic Cells (%),[10],64%
same,Population Pyknosed Nuclei (%),[10],8%
same,Population Tubulin-Different-Phenotype (%),[10],15%
same,Population Apoptotic (%),[11],33%
same,Population Fragmented Nuclei (%),[11],21%
same,Population Healthy Nuclei (%),[11],72%
same,Population Hoechst High Intensity Objects (%),[11],3%
same,Population Membrane Permeable-Phenotype (%),[11],0%
same,Population Mitochondria Different-Phenotype (%),[11],25%
same,Population Mitotic Cells (%),[11],66%
same,Population Normal (%),[11],96%
same,Population Pyknosed Nuclei (%),[11],5%
same,Population Tubulin-Different-Phenotype (%),[11],11%
same,Population Apoptotic (%),[12],69%
same,Population Fragmented Nuclei (%),[12],17%
same,Population Healthy Nuclei (%),[12],67%
same,Population Hoechst High Intensity Objects (%),[12],21%
same,Population Mitochondria Different-Phenotype (%),[12],34%
same,Population Mitotic Cells (%),[12],30%
same,Population Normal (%),[12],78%
same,Population Pyknosed Nuclei (%),[12],14%
same,Population Tubulin-Different-Phenotype (%),[12],13%
O=C(NCCO)c1cccc(-c2cc(Nc3ccc(OC(F)(F)F)cc3)ncn2)c1,Population Apoptotic (%),[1],27%
same,Population Fragmented Nuclei (%),[1],7%
same,Population Healthy Nuclei (%),[1],78%
same,Population Hoechst High Intensity Objects (%),[1],8%
same,Population Membrane Permeable-Phenotype (%),[1],0%
same,Population Mitochondria Different-Phenotype (%),[1],47%
same,Population Mitotic Cells (%),[1],72%
same,Population Normal (%),[1],91%
same,Population Pyknosed Nuclei (%),[1],13%
same,Population Tubulin-Different-Phenotype (%),[1],23%
same,Total Cell Count,[1],409
same,Population Apoptotic (%),[2],40%
same,Population Fragmented Nuclei (%),[2],4%
same,Population Healthy Nuclei (%),[2],77%
same,Population Hoechst High Intensity Objects (%),[2],6%
same,Population Mitochondria Different-Phenotype (%),[2],60%
same,Population Mitotic Cells (%),[2],59%
same,Population Normal (%),[2],93%
same,Population Pyknosed Nuclei (%),[2],17%
same,Population Tubulin-Different-Phenotype (%),[2],16%
same,Total Cell Count,[2],262
same,Population Apoptotic (%),[3],55%
same,Population Fragmented Nuclei (%),[3],6%
same,Population Healthy Nuclei (%),[3],76%
same,Population Hoechst High Intensity Objects (%),[3],10%
same,Population Membrane Permeable-Phenotype (%),[3],0%
same,Population Mitochondria Different-Phenotype (%),[3],69%
same,Population Mitotic Cells (%),[3],44%
same,Population Normal (%),[3],89%
same,Population Pyknosed Nuclei (%),[3],17%
same,Population Tubulin-Different-Phenotype (%),[3],49%
same,Total Cell Count,[3],374
same,Population Apoptotic (%),[4],63%
same,Population Fragmented Nuclei (%),[4],5%
same,Population Healthy Nuclei (%),[4],73%
same,Population Hoechst High Intensity Objects (%),[4],12%
same,Population Mitochondria Different-Phenotype (%),[4],74%
same,Population Mitotic Cells (%),[4],36%
same,Population Normal (%),[4],87%
same,Population Pyknosed Nuclei (%),[4],21%
same,Population Tubulin-Different-Phenotype (%),[4],26%
same,Total Cell Count,[4],325
same,Population Apoptotic (%),[5],26%
same,Population Fragmented Nuclei (%),[5],11%
same,Population Healthy Nuclei (%),[5],78%
same,Population Hoechst High Intensity Objects (%),[5],4%
same,Population Membrane Permeable-Phenotype (%),[5],0%
same,Population Mitochondria Different-Phenotype (%),[5],21%
same,Population Mitotic Cells (%),[5],73%
same,Population Normal (%),[5],95%
same,Population Pyknosed Nuclei (%),[5],10%
same,Population Tubulin-Different-Phenotype (%),[5],15%
same,Total Cell Count,[5],538
same,Population Apoptotic (%),[6],41%
same,Population Fragmented Nuclei (%),[6],7%
same,Population Healthy Nuclei (%),[6],79%
same,Population Hoechst High Intensity Objects (%),[6],6%
same,Population Mitochondria Different-Phenotype (%),[6],38%
same,Population Mitotic Cells (%),[6],58%
same,Population Normal (%),[6],93%
same,Population Pyknosed Nuclei (%),[6],13%
same,Population Tubulin-Different-Phenotype (%),[6],17%
same,Total Cell Count,[6],331
same,Population Apoptotic (%),[7],39%
same,Population Fragmented Nuclei (%),[7],5%
same,Population Healthy Nuclei (%),[7],80%
same,Population Hoechst High Intensity Objects (%),[7],7%
same,Population Membrane Permeable-Phenotype (%),[7],0%
same,Population Mitochondria Different-Phenotype (%),[7],61%
same,Population Mitotic Cells (%),[7],60%
same,Population Normal (%),[7],92%
same,Population Pyknosed Nuclei (%),[7],14%
same,Population Tubulin-Different-Phenotype (%),[7],38%
same,Total Cell Count,[7],447
same,Population Apoptotic (%),[8],50%
same,Population Fragmented Nuclei (%),[8],6%
same,Population Healthy Nuclei (%),[8],77%
same,Population Hoechst High Intensity Objects (%),[8],14%
same,Population Mitochondria Different-Phenotype (%),[8],56%
same,Population Mitotic Cells (%),[8],50%
same,Population Normal (%),[8],85%
same,Population Pyknosed Nuclei (%),[8],15%
same,Population Tubulin-Different-Phenotype (%),[8],22%
same,Total Cell Count,[8],354
same,Population Apoptotic (%),[9],17%
same,Population Fragmented Nuclei (%),[9],12%
same,Population Healthy Nuclei (%),[9],80%
same,Population Hoechst High Intensity Objects (%),[9],3%
same,Population Membrane Permeable-Phenotype (%),[9],2%
same,Population Mitochondria Different-Phenotype (%),[9],17%
same,Population Mitotic Cells (%),[9],82%
same,Population Normal (%),[9],96%
same,Population Pyknosed Nuclei (%),[9],7%
same,Population Tubulin-Different-Phenotype (%),[9],13%
same,Total Cell Count,[9],897
same,Population Apoptotic (%),[10],37%
same,Population Fragmented Nuclei (%),[10],9%
same,Population Healthy Nuclei (%),[10],79%
same,Population Hoechst High Intensity Objects (%),[10],5%
same,Population Membrane Permeable-Phenotype (%),[10],0%
same,Population Mitochondria Different-Phenotype (%),[10],23%
same,Population Mitotic Cells (%),[10],62%
same,Population Normal (%),[10],94%
same,Population Pyknosed Nuclei (%),[10],10%
same,Population Tubulin-Different-Phenotype (%),[10],9%
same,Total Cell Count,[10],476
same,Population Apoptotic (%),[11],41%
same,Population Fragmented Nuclei (%),[11],10%
same,Population Healthy Nuclei (%),[11],79%
same,Population Hoechst High Intensity Objects (%),[11],8%
same,Population Membrane Permeable-Phenotype (%),[11],1%
same,Population Mitochondria Different-Phenotype (%),[11],36%
same,Population Mitotic Cells (%),[11],58%
same,Population Normal (%),[11],91%
same,Population Pyknosed Nuclei (%),[11],10%
same,Population Tubulin-Different-Phenotype (%),[11],18%
same,Total Cell Count,[11],595
same,Population Apoptotic (%),[12],58%
same,Population Fragmented Nuclei (%),[12],16%
same,Population Healthy Nuclei (%),[12],72%
same,Population Hoechst High Intensity Objects (%),[12],17%
same,Population Membrane Permeable-Phenotype (%),[12],0%
same,Population Mitotic Cells (%),[12],41%
same,Population Normal (%),[12],82%
same,Population Pyknosed Nuclei (%),[12],11%
same,Population Tubulin-Different-Phenotype (%),[12],13%
same,Total Cell Count,[12],504

# Reference: ChEMBL document CHEMBL5058577, “EUbOPEN Chemogenomics Library 2 (Multiplex)” (2022)
